High-throughput results (PubChem BioAssay)
An excerpt weighted towards active compounds, which were near 2% of everything screened.
CaV13 FRET inh: Primary screen for inhibitors of IQ motif and Ca2+-dependent inactivation inhibitor domain binding in CACNA1D, Förster resonance energy transfer in living cells, … | HEK cells, CFP/YFP FRET ICDI-IQ, plate reader, 10 min; percent FRET-ratio fall versus neutral wells | inhibition, % at 12.3 µM | 0.098% of 340,000 active | AID 743397;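 active means mean replicate inhibition of at least 30% and at least 1% of replicates passing that level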;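 further: 0% = median of the neutral control wells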
LGR2 inh: blocks bursicon-induced cAMP signaling via Drosophila LGR2; HEK293 LGR2, CRE-luciferase, bursicon-stimulated, 4 h; inhibition, % at 9.99 µM; 0.35% of 380,000 active;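 active means drop in luminescence signal, shown as inhibition above about 50% in the replicate tests, limit read from the data, passing the limit was not always enough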;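 further: agonist challenge used bursicon conditioned medium at about half maximal strength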
TROY signal inh: blocks TROY-dependent signaling in reporter cells; Q293 LMP1-TROYcd NF-kB luciferase reporter, 4 h; inhibition, % at 10 µM; 0.98% of 360,000 active; AID 1347056;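 active means compounds whose plate-normalised and pattern-corrected inhibition of the luciferase reporter signal at the single screening dose is 50% or more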
XiGFP reactiv: reactivates the inactive X chromosome in mouse fibroblasts; activation, % at 7.58 µM; XiGFP mouse fibroblasts, % GFP-positive cells imaging, 3 d; cells co-treated with 5-aza-dC sensitizer; scaled so ellipticine positive control = 100%; 0.055% of 360,000 active; AID 743238;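 active means mean normalized replicate activation at least 10% and every replicate at or above 10%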;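 further: 0% = median of on-plate neutral control wells and 100% = ellipticine 6 µM median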
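Material: XiGFP fibroblasts, SV40-immortalized. Buffer or medium: DMEM plus 5-aza-dC sensitizer. Compound: single concentration per compound, delivered by pin transfer. Times: 3 days compound exposure. Controls: ellipticine 6 µM.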
TWEAK-Fn14 inh: inhibitors of TWEAK-Fn14 interaction signaling; TWEAK-stimulated Fn14 reporter cells, luciferase luminescence, 8 h; inhibition, % at 10 µM; 2% of 360,000 active; AID 1159606; in the data active means inhibition above about 50%
The depositor's hits bear a star.

For COc1ccc(CCNCc2sccc2C)cc1OC the results were CaV13 FRET inh -7, LGR2 inh 17, TROY signal inh 11, XiGFP reactiv 0 and TWEAK-Fn14 inh 77*.
COc1ccc(C(c2nnnn2C2CCCC2)N2CCC3(CC2)C(=O)NCN3c2ccccc2)cc1 (stereo not drawn) was read as CaV13 FRET inh -6, LGR2 inh 5, TROY signal inh 56*, XiGFP reactiv 0 and TWEAK-Fn14 inh -8.
For O=C(Cc1ccccc1)N1CCCCN2[C@@H](CO)[C@@H](c3ccc(-c4ccccc4)cc3)[C@@H]2C1 the results were LGR2 inh 12 and XiGFP reactiv 0.
Screening O=C(O)[C@H]1[C@H](CO)[C@H]2Cn3c(ccc(C4=CCCC4)c3=O)[C@@H]1N2C(=O)Cc1ccccn1 returned LGR2 inh 11 and XiGFP reactiv 0.
Screening CC(=O)C1CCC2C3CCC4CC(O)CCC4(C)C3CCC12C (stereo not drawn) returned CaV13 FRET inh -5, LGR2 inh 12, TROY signal inh 0, XiGFP reactiv 0 and TWEAK-Fn14 inh -28.
`CN1C[C@@H]2N[C@H](C1)C2c1ccc(Br)cc1` (stereo partly drawn) gave XiGFP reactiv 0.
CN1CCN(c2ccc([N+](=O)[O-])c3no[n+]([O-])c23)CC1 was read as CaV13 FRET inh -7, LGR2 inh 105*, TROY signal inh -8, XiGFP reactiv 1 and TWEAK-Fn14 inh 104*.
Screening CC(=O)OC(C)(C)/C=C/C(=O)[C@](C)(O)C1[C@H](O)C[C@@]2(C)C3CC=C4C(C[C@H](O)C(=O)C4(C)C)[C@]3(C)C(=O)C[C@]12C (stereo partly drawn) returned TROY signal inh 49 and TWEAK-Fn14 inh 42.
O=C(O)[C@H]1[C@H](CO)[C@H]2Cn3c(ccc(-c4ccc(F)cc4)c3=O)[C@@H]1N2CC1CCCC1 was read as LGR2 inh -20 and XiGFP reactiv 0.
For CC(C)CNC(=O)c1c(N)n(Cc2ccco2)c2nc3ccccc3nc12 the results were CaV13 FRET inh -3, TROY signal inh 16 and TWEAK-Fn14 inh 38.
COC(=O)[C@@H]1[C@@H](CO)[C@@H]2Cn3c(ccc(C4=CCCC4)c3=O)[C@H]1N2CC1CCCCC1 was read as LGR2 inh -8 and XiGFP reactiv 1.
For COC(=O)c1ccc(NC(=O)CSc2nc3ccc(N4C(=O)C5C6C=CC(C6)C5C4=O)cc3s2)cc1 (stereo not drawn) the results were CaV13 FRET inh -2, LGR2 inh 104*, TROY signal inh 57*, XiGFP reactiv 0 and TWEAK-Fn14 inh 91*.
Screening NC(=O)c1cn(C2OC(CO)C(O)C2O)c2ncnc(N)c12 (stereo not drawn) returned CaV13 FRET inh -6, LGR2 inh 71*, TROY signal inh 40, XiGFP reactiv 1 and TWEAK-Fn14 inh 89*.
Screening CN1C[C@H](CO)C[C@@H]2c3cccc4[nH]cc(c34)C[C@H]21 returned CaV13 FRET inh -4, LGR2 inh 8, TROY signal inh -14, XiGFP reactiv 0 and TWEAK-Fn14 inh -1.
For COc1ccc(/C=C/C(=O)c2c(O)n(CCC3=CCCCC3)c(=O)[nH]c2=O)cc1 the results were LGR2 inh -1, TROY signal inh 16, XiGFP reactiv 0 and TWEAK-Fn14 inh 46.
For CC1(C)C[C@H]2C=C(C=O)[C@]3(C=O)C[C@]3(C)[C@H]2C1 the results were TROY signal inh 7 and TWEAK-Fn14 inh 84*.
Screening CC(C)c1oc(=O)cc2c1[C@@H](O)[C@H]1OC(=O)[C@@]3(C)CC[C@@H](O)[C@@]2(C)C13 (stereo partly drawn) returned CaV13 FRET inh 28, LGR2 inh 67*, TROY signal inh 8, XiGFP reactiv 0 and TWEAK-Fn14 inh 50.
COc1ccc(-[n+]2c(-c3ccccc3)cc(-c3ccc(C)cc3)cc2-c2ccccc2)cc1 was read as CaV13 FRET inh -11, LGR2 inh 28, TROY signal inh 49, XiGFP reactiv 0 and TWEAK-Fn14 inh 61*.
Screening C/C=C/c1ccc(C2[C@@H]3CN(C(=O)c4cnccn4)C[C@H]2N3)cc1 (stereo partly drawn) returned LGR2 inh -20 and XiGFP reactiv 0.
For CN1CCN(c2cccc3c2C(=O)c2ccccc2C3=O)CC1 the results were CaV13 FRET inh -6, LGR2 inh -45, TROY signal inh 64*, XiGFP reactiv 0 and TWEAK-Fn14 inh 55*.
`CCCNC(=O)c1c(N)n(Cc2ccc3c(c2)OCO3)c2nc3ccccc3nc12` gave TROY signal inh 58* and TWEAK-Fn14 inh 31.
